Data published in ChEMBL document CHEMBL1138925, “Design and synthesis of orally active pyrrolidin-2-one-based factor Xa inhibitors” (Bioorg Med Chem Lett, 2006).

Columns and labels:
[1] = Volume of distribution in Han Wistar rat at 1 mg/kg, iv and 2.5 mg/kg, po; format: ADME, organism-based; conditions: in vivo, read-out: Vss
How it was run: (§1)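 Male Han Wistar rats were given an intravenous bolus at a nominal 1 mg/kg, or oral gavage at a nominal 2.5 mg/kg.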

[2] = Half life in Han Wistar rat at 1 mg/kg, iv and 2.5 mg/kg, po; format: ADME, organism-based; conditions: in vivo; how it was run: as §1
[3] = Plasma clearance in Han Wistar rat at 1 mg/kg, iv and 2.5 mg/kg, po; format: ADME, organism-based; how it was run: as §1
[4] = Lipophilicity, log D by CHI assay at pH 7.4; format: physicochemical; conditions: buffer, read-out: Log D
[5] = Oral bioavailability in Han Wistar rat at 1 mg/kg, iv and 2.5 mg/kg, po; format: ADME, organism-based; conditions: in vivo; how it was run: as §1
[6] = Plasma clearance in Beagle dog at 1 mg/kg, iv and 1 mg/kg, po; format: ADME, organism-based, Canis lupus familiaris
[7] = Oral bioavailability in Beagle dog at 1 mg/kg, iv and 1 mg/kg, po; format: ADME, organism-based, Canis lupus familiaris; conditions: in vivo
[8] = Half life in Beagle dog at 1 mg/kg, iv and 1 mg/kg, po; format: ADME, organism-based, Canis lupus familiaris; conditions: in vivo
[9] = Volume of distribution in Beagle dog at 1 mg/kg, iv and 1 mg/kg, po; format: ADME, organism-based, Canis lupus familiaris; conditions: in vivo, read-out: Vss

Structure (SMILES)	Vd [1] [L/kg]	half-life [2] [min]	clearance [3] [mL/min/kg]	chromatographic logD [4]	bioavailability [5] [%]	clearance [6] [mL/min/kg]	bioavailability [7] [%]	half-life [8] [min]	Vd [9] [L/kg]
C[C@@H](C(=O)N1CCOCC1)N1CC[C@H](N(CC(=O)O)S(=O)(=O)c2ccc3cc(Cl)ccc3c2)C1=O	0.3	12	37	–	–	–	–	–	–
C[C@@H](C(=O)N1CCOCC1)N1CC[C@H](N(C)S(=O)(=O)c2ccc3cc(Cl)ccc3c2)C1=O	0.4	30	15	–	–	–	–	–	–
CCC(=O)CN([C@H]1CCN([C@@H](C)C(=O)N2CCOCC2)C1=O)S(=O)(=O)c1ccc2cc(Cl)ccc2c1	1.1	30	37	–	–	–	–	–	–
C[C@@H](C(=O)N1CCOCC1)N1CC[C@H](NS(=O)(=O)c2ccc3cc(Cl)ccc3c2)C1=O	0.6	54	13	2.2	85	2.7	100	126	0.44
C[C@@H](C(=O)N1CC2CNCC(C2)C1)N1CC[C@H](NS(=O)(=O)c2ccc3cc(Cl)ccc3c2)C1=O	–	–	–	1.47	–	–	–	–	–
C[C@@H](C(=O)N1CC2CCC1CC2)N1CC[C@H](NS(=O)(=O)c2ccc3cc(Cl)ccc3c2)C1=O	–	–	–	2.94	–	–	–	–	–
C[C@@H](C(=O)N1CCOCC1)N1CC[C@H](N(CC(N)=O)S(=O)(=O)c2ccc3cc(Cl)ccc3c2)C1=O	0.5	18	24	–	–	–	–	–	–
